Source: ChEMBL document CHEMBL1149296, “Virtual screening of human 5-aminoimidazole-4-carboxamide ribonucleotide transformylase against the NCI diversity set by use of AutoDock to identify novel nonfolate inhibitors” (J Med Chem, 2004)
Active and inactive are the calls of the source. The rule behind the calls is not given here.

Biological target: Bifunctional purine biosynthesis protein ATIC (Homo sapiens, UniProt P31939)
Assay: Inhibition of human AICAR Tfase
In short: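 Human ATIC transformylase activity assay run per the cited earlier method. IC50 measured in a mix of 25 nM ATIC, 50 μM AICAR substrate and 8.5 μM 10-formyltetrahydrofolate cofactor, the cofactor made in-house by a modified literature route. Inhibition mode was also examined with 0.1 mg/mL saponin present.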

SMILES	IC50 [µM]	Activity	also measured
Nc1cccc2cc(S(=O)(=O)Nc3ccc(C(=O)O)cc3)ccc12	4.1		
CC(C)[C@H](C)/C=C/[C@@H](C)[C@H]1CC[C@H]2C3=CC=C4C[C@@H](O)CC[C@]4(C)[C@H]3CC[C@]12C		inactive	
CC1=NN(c2cc(Cl)c(S(=O)(=O)O)cc2Cl)C(=O)C1/N=N/c1ccc(S(=O)(=O)O)cc1 (stereo not given)	20.1		
CN1CCN(c2ccc3[nH]c(-c4ccc5[nH]c(-c6ccc(O)cc6)nc5c4)nc3c2)CC1		inactive	
CC(=O)Nc1ccc(S(=O)(=O)Nc2cnc3ccccc3n2)cc1	54.7		
C[C@@H]1O[C@@H](O[C@H]2C[C@@H](O)[C@]3(CO)[C@H]4[C@H](O)C[C@]5(C)[C@@H](C6=CC(=O)OC6)CC[C@]5(O)[C@@H]4CC[C@]3(O)C2)[C@H](O)[C@H](O)[C@H]1O		inactive	
CC1=NN(c2ccc(S(=O)(=O)O)cc2)C(=O)C1/N=N/c1ccc(S(=O)(=O)Nc2ccccc2)c(C)c1 (stereo not given)	11.6		
Cc1cc(N)ccc1/N=N/c1cc(S(=O)(=O)O)c2cccc(S(=O)(=O)O)c2c1	7.6		
NS(=O)(=O)c1cccc2cc(/N=N/c3cccc4c(S(=O)(=O)O)cccc34)ccc12	0.6		Ki: 0.154 µM
Cc1ccc(S(=O)(=O)N/N=C2/C=C3CC[C@H]4[C@@H]5CC[C@H]([C@H](C)CCCC(C)C)[C@@]5(C)CC[C@@H]4[C@@]3(C)CC2)cc1	9.6		
O=C(O)C1=C/C(=C/C(c2ccccc2)c2cc(C(=O)O)c(O)c3ccccc23)c2ccccc2C1=O (stereo not given)	204		
C[C@H](CCC(=O)O)[C@H]1CC[C@H]2[C@@H]3CC[C@@H]4C[C@@H](O)CC[C@]4(C)[C@H]3C[C@H](O)[C@]12C		inactive	
CC1CCC2N(C1)CC1C3(O)CC45OC6(O)C(O)CCC4(C)C6CCC5C3(O)CC(O)C13C(C)(O)C23O (stereo not given)		inactive	
C[C@]12CC[C@H]3[C@@H](CCC4=CC(=O)CC[C@@]43C)[C@@H]1CC[C@@H]2C(=O)COS(=O)(=O)c1ccc(Br)cc1	13.9		
COc1ccc(C(=O)O[C@H]2CC[C@@]3(C)[C@@H]4CC[C@H]5[C@]6(O)C[C@H](O)[C@@]7(O)[C@@H](CN8C[C@@H](C)CC[C@H]8[C@@]7(C)O)[C@]6(O)C[C@@]53O[C@]24O)cc1OC [VERATRIDINE]	231		
CC(C)(O)/C=C/C(=O)[C@](C)(O)[C@H]1[C@H](O)C[C@@]2(C)[C@@H]3CC=C4[C@@H](C=C(O)C(=O)C4(C)C)[C@]3(C)C(=O)C[C@]12C		inactive	
Cc1ccc(OS(=O)(=O)c2ccc(/N=N/c3c(C)[nH]n(-c4ccc(Cl)cc4S(=O)(=O)O)c3=O)cc2)cc1	3.3		
CC(CC(=O)O)[C@H]1CC[C@@]2(C)[C@@H]3C(=O)C[C@H]4C(C)(C)[C@@H](O)CC[C@]4(C)[C@H]3C(=O)C[C@]12C (single isomer, unassigned)		inactive	
O=S(=O)(O)c1cc(/N=[N+](\[O-])c2cc(S(=O)(=O)O)c3ccccc3c2)cc2ccccc12	7.8		
O=S(=O)(O)c1ccc(/N=N/c2ccc(/N=N/c3ccc(O)c4cccc(S(=O)(=O)O)c34)cc2)cc1	11.6		
Cc1ccc2nc(-c3ccc(NC(=O)c4ccc(N)cc4)c(S(=O)(=O)O)c3)sc2c1	16.9		
C[C@]12CC[C@H]3[C@@H](CCC4=CC(=O)CC[C@@H]43)[C@@H]1CCC2OC1(O)C(=O)c2ccccc2C1=O (stereo not given in full)		inactive	
O=C(O)c1cc(C(=O)C(=O)c2cc(C(=O)O)c(O)c3ccccc23)c2ccccc2c1O	8.8		
Cc1ccc(S(=O)(=O)Nc2cc([N+](=O)[O-])c3scnc3c2)cc1	36.1		
